This is a sample that favours compounds with a hit; in the whole collection about 0.77% have one here.
bIAP activator: bovine intestinal alkaline phosphatase activators, primary screen, biochemical, bovine IAP, CDP-star luminescence. AID 1016, 2008. activation factor at 20 µM. purified bovine IAP, 30 min; active compounds read high; fold of DMSO-control signal, blank-subtracted. 0.17% of 200,000 active;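 active = activation factor of 2 or more at 20 µM, a signal rise over negative controls twice the positive control's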
hIAP activ: human IAP activators, primary screen, biochemical, luminescence, uHTS. activation factor at 10 µM. AID 2524, 2010. purified human IAP, CDP-Star luminescence, 30 min; active compounds read high; 1 = vehicle-only enzyme, 0 = enzyme-free background. Intestinal-type alkaline phosphatase (Homo sapiens), P09923. 0.16% of 330,000 active;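 active = activation factor of the enzyme at least 2-fold when tested at 20 µM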
Target sequence (P09923 whole entry, looked up): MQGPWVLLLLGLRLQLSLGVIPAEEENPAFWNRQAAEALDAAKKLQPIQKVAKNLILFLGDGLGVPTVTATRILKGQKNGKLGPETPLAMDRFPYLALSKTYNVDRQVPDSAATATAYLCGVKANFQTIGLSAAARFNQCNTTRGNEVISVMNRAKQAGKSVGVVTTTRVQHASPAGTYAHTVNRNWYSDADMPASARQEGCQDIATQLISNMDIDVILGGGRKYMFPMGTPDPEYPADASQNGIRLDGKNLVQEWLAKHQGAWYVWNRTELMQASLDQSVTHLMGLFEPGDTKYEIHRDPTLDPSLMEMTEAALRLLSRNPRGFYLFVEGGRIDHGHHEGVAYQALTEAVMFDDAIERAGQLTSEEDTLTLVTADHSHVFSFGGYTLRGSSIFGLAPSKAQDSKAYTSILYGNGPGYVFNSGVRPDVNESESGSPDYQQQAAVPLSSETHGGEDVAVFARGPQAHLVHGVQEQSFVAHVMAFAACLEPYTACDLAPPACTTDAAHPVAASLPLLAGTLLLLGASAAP
hIAP block: human IAP inhibitors, primary screen, biochemical, luminescence, uHTS; Intestinal-type alkaline phosphatase (Homo sapiens), P09923; purified IAP, CDP-Star luminescence, 30 min; inhibition, % at 10 µM; 0.12% of 330,000 active;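 active = inhibition reaching a set limit with compound at 10 µM in the primary screen, cut at about 35% in these data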;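 note: plate controls were DMSO wells with enzyme for no effect and no-enzyme buffer wells for full effect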
mIAP block: inhibitors of mouse IAP, primary screen, biochemical, luminescence, uHTS. inhibition, % at 10 µM. purified mouse IAP, CDP-Star luminescence, 30 min. intestinal alkaline phosphatase [Mus musculus]. 0.2% of 330,000 active;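 active = inhibition of at least 40% at 10 µM in the primary screen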;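 note: plate controls were DMSO with enzyme for no effect and no enzyme wells for full effect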
bIAP inhibitor: bovine intestinal alkaline phosphatase inhibitors, primary screen, selectivity assay for TNAP inhibitor project, biochemical, bovine IAP, CDP-star luminescence; alkaline phosphatase, intestinal [Bos taurus]; purified bovine IAP, 30 min; inhibition, % at 20 µM; 190,000 tested, under 10 active;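 active = over 50% inhibition of intestinal alkaline phosphatase at 20 µM in the single-dose screen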
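Assay system – bovine IAP enzyme · Quantity – bovine IAP at 1/65,000,000 final dilution · Detection – CDP-star luminescence signal · Times – 30 min reaction at room temperature · Also added – CDP-star substrate at 30 µM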
mIAP act: activators of mouse IAP, primary screen, biochemical, luminescence, uHTS; intestinal alkaline phosphatase [Mus musculus]; muIAP, CDP-Star luminescence, 30 min; active compounds read high; 1 = vehicle-only enzyme signal, 0 = enzyme-free wells; activation factor at 10 µM; 0.24% of 330,000 active; AID 2805, 2010;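 active = activation factor of at least 2 at 20 µM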
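System: Mouse IAP enzyme | Also added: CDP-Star substrate | Dosing: Compounds dispensed in DMSO | Schedule: 30 min enzyme-substrate-compound incubation at room temperature | Technique: Chemiluminescence readout | Control set: DMSO-only wells and no-enzyme negative control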
mIAP inh conf: inhibitors of mouse IAP, confirmation, biochemical, luminescence, single concentration; shares compounds with mIAP block; purified mouse IAP, CDP-Star luminescence, 30 min; inhibition, % at 10 µM; 4.7% of 11,000 active; AID 434971, 2010;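 active = inhibition of at least 40% at 10 µM in either of the two replicates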;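 note: plate controls were DMSO wells with enzyme for no effect and buffer wells lacking enzyme for full effect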
An asterisk follows results filed as active; i = inactive; x = not tested or not shown.

SMILES | bIAP activator | hIAP activ | hIAP block | mIAP block | bIAP inhibitor | mIAP act | mIAP inh conf
COc1cc(-c2nnc(SCc3cc(=O)oc4cc(O)c(O)cc34)o2)cc(OC)c1OC | 0.9 | 0.89 | 11 | 69* | 6 | 0.31 | 73*
CCOC(=O)/C(O)=C(\C#N)c1nc2ccccc2[nH]1 | 1 | 0.9 | 10 | -1 | -4 | 1 | x
O=C(N/N=C/c1cc(Cl)c(O)c(Cl)c1)c1cc2c(ccc3ccccc32)o1 | x | 1.2 | -24 | 6 | x | 0.94 | x
C#CCOCCOCCOCCNc1nc(N2CCN(C(=O)CCCCCCCCCCNC(=O)[C@H](CCCN=C(N)N)n3cc(C[C@@H](C)CC)nn3)CC2)nc(N2CCN(C(=O)CCCCCCCCCCNC(=O)[C@@H]([C@H](C)CC)n3cc(CCCCCN)nn3)CC2)n1 | x | 1.5 | -50 | -463 | x | 5.6* | i
C#CCOCCOCCOCCNc1nc(N2CCN(C(=O)CCCCCCCCCCNC(=O)[C@H]([C@@H](C)CC)n3cc(CCCCN=C(N)N)nn3)CC2)nc(N2CCN(C(=O)CCCCCCCCCCNC(=O)[C@H](CCCN=C(N)N)n3cc(C[C@@H](C)CC)nn3)CC2)n1 | x | 1.5 | -49 | -343 | x | 4.4* | i
N/C(=N\OC(=O)c1cnn(-c2ccccc2)c1C(F)(F)F)c1ccc(C(F)(F)F)cc1 | x | 0.9 | 10 | 2 | x | 0.98 | x
CC(=O)c1ccc(S(=O)(=O)N2CCN(C(C)C(=O)N(C)Cc3ccccc3)CC2)cc1 (stereo unspecified) | x | 0.94 | 6 | -3 | x | 1 | x
Cc1ccc(S(=O)(=O)/N=C2/NC(=O)/C(=C\c3ccco3)S2)cc1 | 1 | 0.92 | 8 | 40* | 2 | 0.6 | 43*
CC(=O)Oc1cc(O)c2c(=O)c(OC(C)=O)c(-c3ccc(OC(C)=O)c(OC(C)=O)c3)oc2c1 | x | 0.69 | 31 | 43* | x | 0.57 | 45*
O=C(Nc1cnn(Cc2ccccc2)c1)NC12CC3CC(CC(C3)C1)C2 | 1 | 0.84 | 16 | -112 | 4 | 2.1* | -105
CCN(C(=O)C(C)N1C(=O)/C(=C/c2ccco2)SC1=S)C1CCS(=O)(=O)C1 (stereo unspecified) | x | 1 | 0 | 51* | x | 0.49 | 70*
O=C(NC(=S)NNC(=O)c1ccccc1O)c1ccco1 | 0.9 | x | x | x | 10 | x | x
Cc1c(Cl)cccc1NC(=S)NCCC(c1ccccc1)c1ccccc1 | 0.8 | 0.97 | 3 | -312 | 16 | 4.1* | -375
O=C(/C=C/c1ccco1)NC(=S)Nc1ccc(C(=O)O)cc1 | x | 1.2 | -17 | 43* | x | 0.57 | 67*
O=C(c1cccs1)[C@@H]1[C@@H]2C(=O)N(Cc3ccc4c(c3)OCO4)C(=O)[C@@H]2C2c3ccccc3C=CN21 (stereo partly specified) | 0.9 | 0.99 | 1 | 46* | 7 | 0.54 | 43*
CCN1C(=O)/C(=C2\SC(=S)N(NC(=O)c3ccccc3O)C2=O)c2ccccc21 | x | 1.8 | -75 | 51* | x | 0.49 | 47*
C=CCN(C(=O)c1csnn1)C(C(=O)NC1CCCC1)c1c(F)cccc1Cl (stereo unspecified) | x | 1.1 | -8 | -2 | x | 1 | x
CCOc1ccc(OCCC(=O)NNC(=O)c2ccncc2)cc1 | x | 0.91 | 9 | -5 | x | 1.1 | x
COc1ccc(OC)c(S(=O)(=O)Nc2cc3c4c(c2)C(C)C(=O)N4CCC3)c1 (stereo unspecified) | x | 1.1 | -5 | 1 | x | 0.99 | x
O=C(CN1C(=O)NC2(CCOc3ccccc32)C1=O)NCC(F)(F)F (stereo unspecified) | x | 0.87 | 13 | -2 | x | 1 | x
O=c1oc2cc([N+](=O)[O-])ccc2nc1/C=C(O)/C=C/c1ccccc1 | x | 1 | 0 | 69* | x | 0.31 | 76*
CN(C(=O)CS(=O)(=O)c1cn(CC(=O)N2CCCCC2)c2ccccc12)c1ccccc1 | x | 0.95 | 5 | 9 | x | 0.91 | x
CC(=O)Nc1ccc(NC(=O)C(C)OC(=O)CCSc2ccccc2Cl)cc1 (stereo unspecified) | x | 0.94 | 6 | -22 | x | 1.2 | x
Cc1ccc(NC(=O)CCC(=O)N/N=C/C=C/c2ccccc2)cc1 | 0.9 | 1.1 | -6 | -6 | 13 | 1.1 | x
COC(=O)c1cc(O)cc(OC)c1Oc1cc(C)cc(O)c1C(=O)O | x | 0.95 | 5 | 53* | x | 0.47 | 67*
SMILES | bIAP activator | hIAP activ | hIAP block | mIAP block | bIAP inhibitor | mIAP act | mIAP inh conf
CN(c1cccc(NC(=O)Nc2cccc(Cl)c2)c1)S(C)(=O)=O | 0.9 | 1.1 | -13 | -273 | 7 | 3.7* | -147
CCCOc1ccc(C(=O)NNC(=S)NC(=O)c2ccccc2)cc1 | x | 1.3 | -27 | 8 | x | 0.93 | x
c1coc(CNc2nc(-c3cccs3)cs2)c1 | 1 | 1 | 0 | 45* | 2 | 0.55 | 49*
O=C(NCC1CCN(Cc2ccccc2F)CC1)Nc1cccc(Br)c1 | x | 1.4 | -39 | -226 | x | 3.3* | -105
O=C(CSc1nnc(-c2ccco2)o1)c1ccccc1 | 0.9 | 1.1 | -10 | 44* | 6 | 0.56 | 43*
Cc1ccc(N(Cc2ccccc2)C(=O)c2ccc(Cl)c(S(=O)(=O)N3CCOCC3)c2)cc1 | x | 0.99 | 1 | 8 | x | 0.92 | x
CC(C)(C)c1ccc(C(=O)Nc2ncn[nH]2)cc1 | 1.2 | 1.6 | -57 | -7 | -21 | 1.1 | x
CCN(C[C@H]1N[C@@](Cc2ccccc2)(C(=O)OC)[C@H]2C(=O)N(C)C(=O)[C@@H]12)C(=O)NC(C)C | x | 0.87 | 13 | 7 | x | 0.93 | x
Cc1csc(NC(=O)CSc2nncn2C)n1 | 1 | 1.1 | -15 | -8 | 5 | 1.1 | x

Bioassay records deposited in PubChem BioAssay by Sanford-Burnham Center for Chemical Genomics.
